Active and inactive are the calls of the source. The calls are words filed in the database; no cut-off is given here.

The values below come from ChEMBL document CHEMBL4024789, “Neutral Porphyrin Derivative Exerts Anticancer Activity by Targeting Cellular Topoisomerase I (Top1) and Promotes Apoptotic Cell Death without Stabilizing Top1-DNA Cleavage Complexes” (J Med Chem, 2018).

The subject of assay [1] is MEF. As to the kind of experiment: Cytotoxicity against TDP1-/- MEF assessed as reduction in cell viability by MTT assay. The class given is cell-based. The following applies: Mus musculus. The gist of the method:
(§1)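 Survival of each cell line measured across a range of compound concentrations. Percent inhibition of viability at each concentration calculated against untreated control and IC50 estimated. MEFs were TDP1+/+ and TDP1–/– primary cells. Mean ± SD of at least three experiments in duplicate.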
(Formazan colour is commonly taken as a measure of viable cells.)

Assay [2] concerns the target T1, DNA topoisomerase 1 (Homo sapiens, UniProt P11387).
T1 sequence (P11387 whole entry): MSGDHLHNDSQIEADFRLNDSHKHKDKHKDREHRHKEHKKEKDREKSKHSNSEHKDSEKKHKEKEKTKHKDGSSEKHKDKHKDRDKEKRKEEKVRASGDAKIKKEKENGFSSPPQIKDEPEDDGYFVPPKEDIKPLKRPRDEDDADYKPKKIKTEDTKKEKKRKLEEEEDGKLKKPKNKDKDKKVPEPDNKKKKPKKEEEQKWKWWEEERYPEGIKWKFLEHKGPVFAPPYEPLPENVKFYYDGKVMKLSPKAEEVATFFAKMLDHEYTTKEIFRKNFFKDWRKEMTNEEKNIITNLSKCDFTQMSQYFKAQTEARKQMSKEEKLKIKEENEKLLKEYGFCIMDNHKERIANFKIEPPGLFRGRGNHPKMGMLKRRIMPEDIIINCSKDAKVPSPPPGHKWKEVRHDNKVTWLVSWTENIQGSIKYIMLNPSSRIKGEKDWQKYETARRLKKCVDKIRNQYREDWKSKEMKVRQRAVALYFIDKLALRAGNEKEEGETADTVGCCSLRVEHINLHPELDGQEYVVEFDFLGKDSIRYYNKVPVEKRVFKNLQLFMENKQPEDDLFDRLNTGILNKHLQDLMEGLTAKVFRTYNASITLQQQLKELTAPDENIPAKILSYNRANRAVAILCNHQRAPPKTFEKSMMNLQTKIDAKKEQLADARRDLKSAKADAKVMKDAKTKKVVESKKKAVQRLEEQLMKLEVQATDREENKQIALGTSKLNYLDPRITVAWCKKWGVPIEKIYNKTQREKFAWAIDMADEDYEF
As to the kind of experiment: Inhibition of recombinant human topoisomerase-1 expressed in baculovirus infected sf9 cells using supercoiled pBS SK(+) DNA as substrate after 15 mins by ethidium bromide staining based agarose gel electrophoresis method. The method in brief: (§2)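 Relaxation assay: 90 fmol supercoiled pBS (SK+) DNA with 30 fmol recombinant Top1 (Sf-9/baculovirus). Compound either preincubated with Top1 for 5 min before DNA addition, or added simultaneously with DNA; then 37 °C for 15 min. Vehicle 2% DMSO. Read on 1% agarose gel. EC50 from mean ± SD of three experiments.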

Assay [3] has as its target T1, DNA topoisomerase 1. Nature of the assay: Inhibition of recombinant human topoisomerase-1 expressed in baculovirus infected sf9 cells using supercoiled pBS SK(+) DNA as substrate preincubated for 5 mins followed by substrate addition measured after 15 mins by ethidium bromide staining based agarose gel electrophoresis method. The method in brief:
as §2

Assay [4] deals with T2, DNA topoisomerase 1 (Homo sapiens) (UniProt P11387).
T2 sequence (whole entry): T1 sequence (P11387 whole entry)
As to the kind of experiment: Ratio of compound effect for inhibition of recombinant human topoisomerase-1 expressed in baculovirus infected sf9 cells preincubated for 5 mins followed by substrate addition to compound effect for recombinant human topoisomerase-1 expressed in baculovirus infected sf9 cells simultaneously incubated with substrate. The gist of the method:
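Recombinant human Top1 purified from baculovirus-infected Sf-9 cells; 30 fmol enzyme with 90 fmol supercoiled pBS (SK+) DNA (3:1 molar ratio) in relaxation buffer. Compound either preincubated with enzyme 5 min before DNA, or added simultaneously; then 37 °C, 15 min. Relaxation on 1% agarose; % inhibition quantified, EC50 from three experiments (mean ± SD).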

The target of assay [5] is T2, DNA topoisomerase 1 (Homo sapiens). Nature of the assay: Inhibition of recombinant human topoisomerase-1 expressed in baculovirus infected sf9 cells assessed as reduction in cleavage complex formation with supercoiled pBS SK(+) DNA at 10 to 50 uM after 30 mins by ethidium bromide staining based agarose gel electrophoresis method. The gist of the method: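 Plasmid cleavage assay: 50 fmol supercoiled pBS (SK+) with 100 fmol recombinant Top1 plus compound or CPT, or Top1 with CPT before compound addition, at 37 °C for 30 min. Nicked (form II) and supercoiled (form I) DNA resolved by gel.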

For assay [6], the system named is MCF7. As to the kind of experiment: Induction of apoptosis in human MCF7 cells at 10 to 20 uM after 12 hrs by Annexin V-FITC/propidium iodide staining based confocal laser microscopic method relative to control. Type of assay: functional. The gist of the method:
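MCF7 cells exposed 12 h, with or without NAC (10 mM) 30 min pretreatment. Phosphatidylserine detected with annexin V-FITC, nuclei counterstained with PI, confocal imaging; annexin V-positive cells counted from ~100 cells (average ± SEM).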

The target of assay [7] is T2, DNA topoisomerase 1 (Homo sapiens). Nature of the assay: Induction of proteasome-mediated topoisomerase-1 degradation in human MCF7 cells at 10 uM by Western blot method. The following applies: TDE = time-dependent effect. The class given is cell-based. The method in brief:
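Whole-cell extracts of MCF7 cells treated with 10 μM for the indicated times, or preincubated with MG132 (100 nM) for 4 h before 12 h compound exposure. Top1 detected by Western blot with mouse monoclonal anti-Top1 (C21).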
On the technique in general: In western blotting, separated proteins are transferred to a membrane and probed.

The target is the same in assay [8]. Nature of the assay: Inhibition of topoisomerase-1- genomic DNA cleavage complex in human MCF7 cells at 20 uM after 12 hrs by ICE assay. The class given is cell-based. The method in brief:
(§3)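 ICE bioassay in MCF7 cells. Treatment was CPT (10 μM) or compound (20 μM) for 12 h, or CPT for 6 h then compound for a further 6 h. Genomic DNA (0.5–4 μg) probed with anti-Top1 antibody. Quantified with n = 3, ± SEM, t test.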

Assay [9] shares this target. Nature of the assay: Inhibition of […]-induced topoisomerase-1- genomic DNA cleavage complex in human MCF7 cells at 20 uM after 6 hrs by ICE assay. The class given is cell-based. The method in brief: as §3
Assay [10] relates to MCF7. Nature of the assay: Induction of ROS accumulation in human MCF7 cells at 10 uM by CM-H2DCFDA dye based spectrofluorometric method. Type of assay: functional, cell-based. Particulars: TDE = time-dependent effect. The method in brief: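 MCF7 cells treated with 10 μM for the indicated times, with 0.2% DMSO as vehicle control, or pretreated with NAC (10 mM) for 30 min. ROS read as DCF fluorescence from CM-H2DCFDA. Mean ± SD of three independent experiments.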

Assay [11] relates to MCF7. Nature of the assay: Induction of DNA strand breaks in human MCF7 cells at 20 uM after 12 hrs in presence of ROS inhibitor NAC by alkaline comet assay relative to control. The class given is functional, cell-based. The method in brief:
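MCF7 cells treated 12 h, with or without 30 min pretreatment with NAC (10 mM). Strand breaks measured by alkaline comet assay; mean comet tail calculated for 20–25 cells (average ± SEM).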

Assay [12] deals with MCF7. As to the kind of experiment: Induction of apoptosis in human MCF7 cells at 10 to 20 uM after 12 hrs in presence of ROS inhibitor NAC by Annexin V-FITC/propidium iodide staining based confocal laser microscopic method relative to control. The class given is functional, cell-based. The gist of the method: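 MCF7 cells treated for 12 h, with or without 30 min pretreatment with NAC (10 mM). Phosphatidylserine stained with annexin V-FITC, nuclei counterstained with propidium iodide, imaged by confocal microscopy. Annexin V(+) fraction scored from about 100 cells (average ± SEM).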

The subject of assay [13] is MEF. Nature of the assay: Cytotoxicity against TDP1+/+ MEF assessed as reduction in cell viability by MTT assay. Type of assay: cell-based. Particulars: Mus musculus. The method in brief:
as §1

The subject of assay [14] is MCF7. Nature of the assay: Cytotoxicity against human MCF7 cells assessed as reduction in cell viability up to 10 uM in presence of CPT by MTT assay. The class given is functional, cell-based. The gist of the method: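 MCF7 cells pretreated with CPT (5 μM) for 12 h, then compound added at a range of concentrations. Viability inhibition calculated relative to control and IC50 estimated. Mean ± SD, at least three experiments in duplicate.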

The term IC50 denotes the concentration at which inhibition is half-maximal. A word on the EC50: it is the concentration at which the effect is half-maximal. For the molecule `CN(C)c1ccc(-c2c3nc(c(-c4ccc(N(C)C)cc4)c4ccc([nH]4)c(-c4ccc(C(=O)O)cc4)c4nc(c(-c5ccc(C(=O)O)cc5)c5ccc2[nH]5)C=C4)C=C3)cc1`, the IC50 in the assay on MEF [1] and in the assay on MEF [13] was over 10000 nM throughout. The EC50 was found to be 1470 nM on DNA topoisomerase 1 [2] and 381 nM at DNA topoisomerase 1 [3]. Besides, the Ratio in assay [4] fell in the range of 2 to 3. Also, the inhibition entry in assay [5], in assay [8] and in [9] was “Active” in each case. Also, in the assay on MCF7 [6], the “fold change (FC)” value turned out to be 7. Moreover, the Activity entry (in assay [7]; in the assay with MCF7 [10]) was “Tde” each time. The outcome with MCF7 [11], with MCF7 [12] and with MCF7 [14] was inactive.
